Experimental data from BindingDB's records for doi:10.1021/acs.jmedchem.8b01327 (2019).

Molecular target: Mu-type opioid receptor (Rattus norvegicus, UniProt P33535)
Assay: Displacement of [3H]DAMGO from mu opioid receptor in rat brain membranes incubated for 45 mins by liquid scintillation counting method
Summary of the method: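 Rat brain membranes (cerebella removed; 0.3–0.5 mg protein) in 50 mM Tris-HCl, pH 7.4, were incubated 45 min at 35 °C with 1 nM [3H]DAMGO (MOR) or 0.5 nM [3H][Ile5,6]deltorphin II (DOR) plus varied test concentrations. Nonspecific binding was set with 10 μM naloxone. Samples were GF/C filtered, washed and scintillation counted. Ki was obtained by Cheng–Prusoff; duplicates, 3–4 experiments.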

Mu-type opioid receptor, sequence (P33535 whole entry): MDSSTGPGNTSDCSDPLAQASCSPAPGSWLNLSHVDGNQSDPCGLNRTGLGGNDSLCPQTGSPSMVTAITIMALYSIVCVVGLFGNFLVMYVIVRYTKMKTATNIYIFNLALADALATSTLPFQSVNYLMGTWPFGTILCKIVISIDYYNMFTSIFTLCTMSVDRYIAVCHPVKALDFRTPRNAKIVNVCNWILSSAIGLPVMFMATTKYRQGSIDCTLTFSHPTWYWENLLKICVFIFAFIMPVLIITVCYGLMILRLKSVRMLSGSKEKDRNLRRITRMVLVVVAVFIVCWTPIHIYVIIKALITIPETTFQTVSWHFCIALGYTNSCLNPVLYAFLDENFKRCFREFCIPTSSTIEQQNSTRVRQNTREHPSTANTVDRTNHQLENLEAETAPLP

Work on `CO[C@@]12CC[C@@H](N[C@@H](CC(N)=O)C(=O)O)[C@@H]3Oc4c(O)ccc5c4[C@@]31CCN(C)[C@@H]2C5` yielded a Ki of 1.3 nM.
